We go through 8 compounds from PMC2773749 (Biochemistry, 2009).

One test concerns the target β-lactamase (Enterobacter cloacae, UniProt P05364). Put plainly: β-Lactamase promiscuous inhibitor assay. Type of test: biochemical. The settings on record: in the absence of Triton X-100.
In test [1] the target is T1, K18PL tau (Homo sapiens, UniProt P10636, P618L). The test is described as follows: Primary qHTS K18PL tau fibrillization, ThT fluorescence readout. Particulars: for 1° ThT Screen Curve class / 1° ThT Screen Log IC50: ThT fluorescence; for 1° ThT Screen Log IC50: printed as Log IC50; for 1° ThT Screen % Inhib: maximum % inhibition of ThT fluorescence. The test is classed as biochemical. The procedure, abridged:
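Screen used K18PL tau (15 µM) with Alexa Red-labelled K18PL and 40 µM heparin stock, plus compound at six five-fold dilutions (56 µM–18 nM), run 6 h at 37°C. ThT was added (12.5 µM final, 100 mM glycine pH 8.5) for 1 h at room temperature; read ex 450/em 510 nm. Percent inhibition was computed versus median K18KD and DMSO controls, then pattern-corrected, with concentration-response curves fitted and classified. Single determinations per concentration.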
In general terms: Quantitative high-throughput screening tests each substance at several concentrations.

In test [2] the target is T1, K18PL tau. The test is described as follows: Primary qHTS K18PL tau assembly, fluorescence polarization. The test is classed as biochemical. Particulars: for 1° FP Screen Log IC50: printed as Log IC50; for 1° FP Screen % Inhib: maximum % inhibition of FP. The procedure, abridged: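 K18PL (30 µM stock with 0.24 µM Alexa Red-labelled K18PL) received compound at six five-fold dilutions (56 µM–18 nM), then heparin, and incubated 6 h at 37°C. FP was read after ThT (ex 555, em 632 nm, P/S channels); mP = 1000*(S−G*P)/(S+G*P), G = 1. Inhibition was normalised to non-fibrillizing K18KD and DMSO wells, pattern-corrected, and curve-fitted and classified. Single determinations.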

The nature of test [3]: Activity in other PubChem / NIH Chemical Genomics Center screens.
Another test deals with full-length tau40 (Homo sapiens, UniProt P10636). Put plainly: Tau40 ThT fluorescence assay. The test is classed as biochemical. Particulars: inhibition of ThT fluorescence, compound 50 µM.
For test [4], the target named is T1, K18PL tau. The test is described as follows: Repeat K18PL tau ThT fluorescence assay. The test is classed as biochemical. The settings on record: repeat testing of screening hits, maximum percent inhibition. The procedure, abridged:
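Retesting of K18PL heparin-induced fibrillization used duplicate samples at each concentration, with the highest tested concentration 80 µM. ThT was read at 12.5 µM final in 100 mM glycine, pH 8.5, with excitation 450 nm and emission 510 nm. IC50 and percent inhibition at the top concentration were derived.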

A short description of test [5]: Alexa Red total fluorescence. The settings on record: percent inhibition of Alexa Red total fluorescence. An outline of the steps:
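Alexa Red total fluorescence was computed from the qHTS FP S and P channel readings as TF = S + 2*P. It was expressed as a percentage of the DMSO control value, with values >30% flagged as potential fluorescence interference.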

The next test has as its target Tau40 (Homo sapiens, UniProt P10636). Put plainly: SEC of Tau40 fibrillization reaction post-centrifugation supernatants. The test is classed as biochemical. The settings on record: 50 µM MLS000062428. An outline of the steps: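 Tau40 (50 µM) was incubated with heparin (20 µM) ± test compound in 100 mM sodium acetate, pH 7.0, for 5 days at 37°C. A no-heparin control was included. Reactions were spun at 40,000 g for 30 min, and supernatants were run on Superdex 200 at 0.4 ml/minute. Void volume was set by blue dextran, with BSA and cytochrome c as markers.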

The target in test [6] is T1, K18PL tau. Put plainly: K18PL tau centrifugation. The test is classed as biochemical. Particulars: compound 100 µM, Table 1 hits. An outline of the steps: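 Heparin-induced K18PL fibrillization was run with test compound at a single concentration of 100 µM or with DMSO vehicle, then centrifuged to sediment fibrils. Supernatant and pellet fractions were analysed by SDS-PAGE, and the percentage of tau remaining in the soluble fraction was determined.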

Test [7] concerns the target tau-mediated MT assembly (K18 tau, bovine brain tubulin) (Homo sapiens, UniProt P10636). Put plainly: Tau-mediated MT assembly assay. Type of test: biochemical. The settings on record: 50 µM compound, 40 µM K18, 30 µM tubulin.

The structures appear in SMILES notation.

T1 sequence (P10636 561-686 P618L): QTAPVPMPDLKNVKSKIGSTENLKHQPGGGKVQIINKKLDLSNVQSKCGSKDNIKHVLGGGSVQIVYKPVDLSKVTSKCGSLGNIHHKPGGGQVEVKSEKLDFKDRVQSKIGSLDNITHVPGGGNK
Chain of full-length tau40 (P10636 1-441 isoform P10636-8): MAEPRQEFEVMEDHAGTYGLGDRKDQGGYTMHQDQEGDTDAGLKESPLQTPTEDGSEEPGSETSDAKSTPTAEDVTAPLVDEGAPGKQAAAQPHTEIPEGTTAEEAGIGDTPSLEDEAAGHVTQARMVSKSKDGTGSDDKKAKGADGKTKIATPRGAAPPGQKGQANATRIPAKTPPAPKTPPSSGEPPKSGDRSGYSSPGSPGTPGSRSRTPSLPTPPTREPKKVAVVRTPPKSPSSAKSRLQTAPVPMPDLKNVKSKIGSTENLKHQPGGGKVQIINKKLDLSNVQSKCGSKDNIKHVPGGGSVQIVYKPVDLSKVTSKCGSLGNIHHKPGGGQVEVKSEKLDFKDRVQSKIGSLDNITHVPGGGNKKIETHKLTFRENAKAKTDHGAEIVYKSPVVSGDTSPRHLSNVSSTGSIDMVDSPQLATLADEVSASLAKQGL
Chain of Tau40 (P10636 1-441 isoform P10636-8): as above
Chain of β-lactamase (P05364 21-381): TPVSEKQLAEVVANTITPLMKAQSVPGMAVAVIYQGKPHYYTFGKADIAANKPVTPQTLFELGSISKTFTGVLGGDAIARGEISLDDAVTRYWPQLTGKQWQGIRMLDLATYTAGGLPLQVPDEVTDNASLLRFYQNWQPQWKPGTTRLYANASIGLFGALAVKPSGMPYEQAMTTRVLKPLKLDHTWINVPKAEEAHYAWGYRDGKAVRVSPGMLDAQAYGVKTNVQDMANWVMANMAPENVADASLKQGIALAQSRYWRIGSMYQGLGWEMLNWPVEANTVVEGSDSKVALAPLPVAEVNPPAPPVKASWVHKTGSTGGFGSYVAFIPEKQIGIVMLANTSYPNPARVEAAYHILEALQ
Chain of tau-mediated MT assembly (K18 tau, bovine brain tubulin) (P10636 561-686): as the sequence (P10636 561-686 P618L) above, with L58P counted along it

Regarding `NS(=O)(=O)c1cc(C(=O)O)c(NCc2ccco2)cc1Cl` [Furosemide], the β-lactamase inhibition on β-lactamase was found to be 3%.

Turning to `CCOC(=O)c1nn(-c2ccccc2)c(=O)c2c(N)scc12` [MLS000034832], at K18PL tau [1], the “1° ThT Screen Curve class” value came to 2.1, the “1° ThT Screen Log IC50” value was −5.0 and the “1° ThT Screen % Inhib” value came out at 80%. At K18PL tau [2], the “1° FP Screen Log IC50” value is reported as −5.3. Also, the “promiscuity in other screens” value in test [3] was “do not show signs of promiscuity”.

In the case of `CCn1c(CSc2nccn2C)nc2cc(C(=O)O)ccc21` [MLS000058666], on full-length tau40, the “Tau40 % Inhib” value is 81%. Moreover, at K18PL tau [4], the “Repeat ThT Assay % Inhib” value is 84%. Also, at K18PL tau [1], the “1° ThT Screen Curve class” value turned out to be 1.2, the “1° ThT Screen Log IC50” value is given as −5.4 and the “1° ThT Screen % Inhib” value was determined as 65%. Also, at K18PL tau [2], the “1° FP Screen Curve class” value was 1.2, the “1° FP Screen Log IC50” value is recorded as −5.1 and the “1° FP Screen % Inhib” value is 41%. Further, the “Total Fluor % Inhib” value in test [5] was below 10%.

Take `CCOC(=O)c1nn(-c2ccc(OC)cc2)c(=O)c2c(N)scc12` [MLS000062428]: at full-length tau40, the “Tau40 % Inhib” value came out at 64%. Also, the “Repeat ThT Assay % Inhib” value on K18PL tau [4] was 97%. Also, on K18PL tau [1], the “1° ThT Screen Curve class” value was 2.1, the “1° ThT Screen Log IC50” value is on record as −5.0 and the “1° ThT Screen % Inhib” value came out at 94%. At Tau40 (eluted in column void volume), the “oligomeric tau species in post-centrifugation supernatant” value is on record as “detectable oligomeric species”. In addition, at Tau40 (relative to untreated fibrillization reaction), the “amount of monomeric tau in post-centrifugation supernatant” value was “appreciable increase”. Also, on K18PL tau [2], the “1° FP Screen Curve class” value worked out at 2.2, the “1° FP Screen Log IC50” value is recorded as −5.0 and the “1° FP Screen % Inhib” value turned out to be 46%. The “promiscuity in other screens” value in [3] is “do not show signs of promiscuity”. Further, the “Centrifugation % Soluble” value at K18PL tau [6] worked out at 80%. The “Total Fluor % Inhib” value in test [5] is 49%.

As to `CN(C(=S)Nc1cccnc1)c1ccc(O)cc1` [MLS000339510], at K18PL tau [1], the “1° ThT Screen Log IC50” value is recorded as −5.7. For the same compound, the “1° FP Screen Log IC50” value at K18PL tau [2] is −5.5.

`CC(N)[C@H](O)c1ccc(O)c(O)c1` (stereo partly drawn) [NCGC00093795]: the “Repeat ThT Assay % Inhib” value on K18PL tau [4] amounted to 103%. Besides, the “1° ThT Screen Log IC50” value on K18PL tau [1] is on record as −5.5. Moreover, the “1° FP Screen Log IC50” value on K18PL tau [2] is on record as −5.7.

Turning to `CC(=O)c1c(O)c(C)c(O)c(Cc2c(O)c3c(c(C(=O)/C=C/c4ccccc4)c2O)OC(C)(C)C=C3)c1O` [Rottlerin], the β-lactamase inhibition on β-lactamase was 53%.

Consider `CN(C)c1ccc2nc3ccc(=[N+](C)C)cc-3sc2c1` [methylene blue, reference compound], for which the “promiscuity in other screens” value in [3] is listed as “active in a high percentage of PubChem screens”. Also, in [7], the “effect on tau-mediated tubulin polymerization” value is “significant diminution”.
